{
  "source": "ChEMBL document CHEMBL5154713",
  "about": "“Illuminating a Dark Kinase: Structure-Guided Design, Synthesis, and Evaluation of a Potent Nek1 Inhibitor and Its Effects on the Embryonic Zebrafish Pronephros” (J Med Chem, 2022)",
  "key": {"[1]": {"biological_target": "Tyrosine-protein kinase Lyn (Homo sapiens) (UniProt P07948)", "sequence (P07948 2-512 limits assumed)": "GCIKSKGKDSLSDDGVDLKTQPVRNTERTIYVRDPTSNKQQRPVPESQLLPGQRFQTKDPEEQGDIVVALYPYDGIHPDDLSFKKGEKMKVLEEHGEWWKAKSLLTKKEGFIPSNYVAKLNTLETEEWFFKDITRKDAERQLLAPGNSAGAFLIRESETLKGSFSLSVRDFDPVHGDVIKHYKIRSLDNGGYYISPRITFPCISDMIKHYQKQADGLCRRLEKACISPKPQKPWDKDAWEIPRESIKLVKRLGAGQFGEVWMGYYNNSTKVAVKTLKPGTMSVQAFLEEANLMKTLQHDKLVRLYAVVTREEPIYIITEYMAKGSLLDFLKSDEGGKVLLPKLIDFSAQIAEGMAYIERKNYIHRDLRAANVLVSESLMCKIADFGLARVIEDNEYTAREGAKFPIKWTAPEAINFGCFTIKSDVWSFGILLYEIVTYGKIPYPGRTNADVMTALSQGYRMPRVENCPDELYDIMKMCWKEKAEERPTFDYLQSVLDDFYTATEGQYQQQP", "experiment": "Inhibition of recombinant human Lyn assessed as residual activity at 1 uM using poly(Glu, Tyr) 4:1 as substrate after 40 mins in presence of [gamma-33ATP] by scintillation counting based radiometry assay relative to control", "method_in_brief": "(§1)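 Commercial radiometric panel of 50 kinases. Each recombinant human kinase was tested at a single compound concentration of 1 μM. ATP was set within 15 μM of the apparent Km for ATP for each kinase. Residual activity is relative to control and is the mean of two independent experiments.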"}, "Homo sapiens": {"species": "Homo sapiens", "experiment": "Inhibition of human full length recombinant CDK1/CyclinB assessed as residual activity at 1 uM using histone H1 as substrate incubated for 40 mins in presence of [gamma 33P]-ATP by radiometric scintillation counting assay relative to control", "method_in_brief": "as §1"}, "[2]": {"biological_target": "Phosphatidylinositol 4,5-bisphosphate 3-kinase catalytic subunit delta isoform (Homo sapiens) (UniProt O00329)", "experiment": "Inhibition of human full length recombinant PI3Kdelta assessed as residual activity at 1 uM using phosphatidylinositol 4,5-bisphosphate as substrate incubated for 40 mins in presence ofATP by HTRF assay relative to control"}, "[3]": {"biological_target": "Calcium/calmodulin-dependent protein kinase kinase 2 (Homo sapiens) (UniProt Q96RR4)", "sequence (Q96RR4 2-588 limits assumed)": "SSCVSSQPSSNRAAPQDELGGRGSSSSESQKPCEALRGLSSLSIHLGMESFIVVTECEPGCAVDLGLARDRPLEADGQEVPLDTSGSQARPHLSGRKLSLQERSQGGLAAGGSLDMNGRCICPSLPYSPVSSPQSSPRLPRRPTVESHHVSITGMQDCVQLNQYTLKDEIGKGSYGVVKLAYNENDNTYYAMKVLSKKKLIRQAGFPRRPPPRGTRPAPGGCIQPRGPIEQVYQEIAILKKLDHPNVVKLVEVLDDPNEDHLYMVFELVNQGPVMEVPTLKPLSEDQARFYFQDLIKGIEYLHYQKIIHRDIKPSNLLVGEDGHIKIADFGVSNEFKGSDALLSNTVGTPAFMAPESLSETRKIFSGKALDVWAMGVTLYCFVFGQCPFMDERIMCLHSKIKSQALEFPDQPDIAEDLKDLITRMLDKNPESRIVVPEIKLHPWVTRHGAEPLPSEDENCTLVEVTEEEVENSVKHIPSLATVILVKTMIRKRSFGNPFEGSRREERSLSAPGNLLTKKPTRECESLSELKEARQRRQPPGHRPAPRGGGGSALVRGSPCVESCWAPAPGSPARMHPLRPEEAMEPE", "experiment": "Inhibition of human full length CAMKK2 assessed as residual activity at 1 uM using calmodulin as substrate incubated for 40 mins in presence of [gamma 33P]-ATP by radiometric scintillation counting assay relative to control", "method_in_brief": "as §1"}, "[4]": {"biological_target": "Inhibitor of nuclear factor kappa-B kinase subunit epsilon (Homo sapiens) (UniProt Q14164)", "sequence (Q14164 whole entry)": "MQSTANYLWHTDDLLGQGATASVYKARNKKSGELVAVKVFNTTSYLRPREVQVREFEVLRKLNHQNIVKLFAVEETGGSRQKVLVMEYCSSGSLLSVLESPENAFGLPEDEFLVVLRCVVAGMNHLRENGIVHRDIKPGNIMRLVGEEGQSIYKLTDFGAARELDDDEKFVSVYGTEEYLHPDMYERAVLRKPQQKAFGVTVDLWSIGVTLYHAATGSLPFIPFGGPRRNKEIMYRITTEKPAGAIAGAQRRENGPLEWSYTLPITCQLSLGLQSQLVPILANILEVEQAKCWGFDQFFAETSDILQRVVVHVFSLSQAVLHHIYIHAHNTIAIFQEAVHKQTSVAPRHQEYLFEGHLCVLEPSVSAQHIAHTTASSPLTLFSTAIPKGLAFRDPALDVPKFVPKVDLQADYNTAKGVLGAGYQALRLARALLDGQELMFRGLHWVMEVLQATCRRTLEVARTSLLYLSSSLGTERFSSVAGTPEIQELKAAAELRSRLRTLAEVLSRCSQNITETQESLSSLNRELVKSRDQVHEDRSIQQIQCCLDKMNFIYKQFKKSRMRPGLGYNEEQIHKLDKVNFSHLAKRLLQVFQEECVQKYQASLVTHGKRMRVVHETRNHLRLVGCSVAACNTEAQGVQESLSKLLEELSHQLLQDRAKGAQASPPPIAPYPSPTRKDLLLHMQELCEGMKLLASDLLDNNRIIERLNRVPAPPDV", "experiment": "Inhibition of human full length recombinant IKKepsilon assessed as residual activity at 1 uM using casein as substrate incubated for 40 mins in presence of [gamma 33P]-ATP by radiometric scintillation counting assay relative to control", "method_in_brief": "as §1"}, "[5]": {"biological_target": "Tyrosine-protein kinase ABL1 (Homo sapiens) (UniProt P00519)", "sequence (P00519 whole entry)": "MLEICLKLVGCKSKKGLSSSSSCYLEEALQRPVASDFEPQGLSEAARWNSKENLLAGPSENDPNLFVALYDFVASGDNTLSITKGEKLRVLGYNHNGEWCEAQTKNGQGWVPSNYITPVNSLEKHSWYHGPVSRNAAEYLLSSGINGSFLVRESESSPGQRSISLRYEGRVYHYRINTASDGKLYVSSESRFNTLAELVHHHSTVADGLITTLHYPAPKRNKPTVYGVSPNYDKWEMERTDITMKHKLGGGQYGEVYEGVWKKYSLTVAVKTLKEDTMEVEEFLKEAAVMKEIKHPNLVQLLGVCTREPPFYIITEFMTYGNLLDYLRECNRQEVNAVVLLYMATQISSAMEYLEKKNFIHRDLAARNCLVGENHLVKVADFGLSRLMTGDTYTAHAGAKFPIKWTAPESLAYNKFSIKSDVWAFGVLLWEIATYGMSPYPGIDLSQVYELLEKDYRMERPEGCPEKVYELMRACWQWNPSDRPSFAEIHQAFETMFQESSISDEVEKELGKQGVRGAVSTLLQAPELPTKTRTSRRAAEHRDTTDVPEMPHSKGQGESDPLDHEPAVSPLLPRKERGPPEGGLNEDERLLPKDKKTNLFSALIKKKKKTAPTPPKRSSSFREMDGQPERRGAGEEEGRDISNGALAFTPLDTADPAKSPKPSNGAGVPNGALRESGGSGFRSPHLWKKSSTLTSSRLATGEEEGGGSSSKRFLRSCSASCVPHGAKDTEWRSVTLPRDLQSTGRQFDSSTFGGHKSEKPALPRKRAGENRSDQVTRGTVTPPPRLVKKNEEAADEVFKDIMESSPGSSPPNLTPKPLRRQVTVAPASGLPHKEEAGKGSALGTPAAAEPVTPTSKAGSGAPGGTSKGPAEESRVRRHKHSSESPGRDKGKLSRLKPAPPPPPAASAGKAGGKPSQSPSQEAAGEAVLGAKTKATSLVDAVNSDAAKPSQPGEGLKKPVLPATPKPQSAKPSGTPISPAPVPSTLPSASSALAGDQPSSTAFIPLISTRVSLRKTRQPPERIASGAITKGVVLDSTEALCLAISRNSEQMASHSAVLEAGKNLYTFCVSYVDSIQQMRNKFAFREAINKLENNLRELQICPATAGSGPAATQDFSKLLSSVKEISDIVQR", "experiment": "Inhibition of human recombinant ABL (27 to end residues) assessed as residual activity at 1 uM using EAIYAAPFAKKK as substrate incubated for 40 mins in presence of [gamma33P-ATP] by radiometric scintillation counting analysis", "method_in_brief": "as §1"}, "[6]": {"biological_target": "Ephrin type-B receptor 4 (Homo sapiens) (UniProt P54760)", "sequence (P54760 whole entry)": "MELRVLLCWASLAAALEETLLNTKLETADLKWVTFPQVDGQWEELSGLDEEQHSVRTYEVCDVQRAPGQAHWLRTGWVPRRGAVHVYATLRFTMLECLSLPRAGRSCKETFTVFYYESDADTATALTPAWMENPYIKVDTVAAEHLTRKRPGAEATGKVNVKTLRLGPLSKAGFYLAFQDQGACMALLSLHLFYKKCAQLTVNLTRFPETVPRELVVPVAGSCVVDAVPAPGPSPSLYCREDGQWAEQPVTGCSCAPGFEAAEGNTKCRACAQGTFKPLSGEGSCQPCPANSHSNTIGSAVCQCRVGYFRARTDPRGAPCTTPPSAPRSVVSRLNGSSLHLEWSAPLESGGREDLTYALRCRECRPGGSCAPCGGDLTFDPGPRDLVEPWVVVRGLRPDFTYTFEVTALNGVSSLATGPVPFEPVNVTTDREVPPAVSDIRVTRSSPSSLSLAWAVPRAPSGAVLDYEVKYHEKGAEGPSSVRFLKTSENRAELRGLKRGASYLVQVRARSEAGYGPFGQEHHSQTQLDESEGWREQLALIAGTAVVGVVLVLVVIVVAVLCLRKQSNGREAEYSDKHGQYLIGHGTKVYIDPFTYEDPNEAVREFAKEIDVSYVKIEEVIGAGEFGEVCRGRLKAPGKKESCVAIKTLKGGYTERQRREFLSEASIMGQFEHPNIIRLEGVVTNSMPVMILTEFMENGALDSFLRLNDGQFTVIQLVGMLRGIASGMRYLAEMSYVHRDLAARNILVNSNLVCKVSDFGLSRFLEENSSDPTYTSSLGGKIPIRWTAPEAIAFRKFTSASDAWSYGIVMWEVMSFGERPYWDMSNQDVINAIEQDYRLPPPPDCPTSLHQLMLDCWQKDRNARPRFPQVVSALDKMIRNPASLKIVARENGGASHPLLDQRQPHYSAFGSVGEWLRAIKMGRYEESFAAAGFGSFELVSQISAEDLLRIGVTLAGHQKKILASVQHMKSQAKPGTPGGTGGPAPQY", "experiment": "Inhibition of recombinant human EphB4 (561 to end residues) assessed as residual activity at 1 uM using poly(Glu, Tyr) 4:1 as substrate at 40 mins in presence of [gamma-33ATP] by scintillation counting based radiometry assay relative to control", "method_in_brief": "as §1"}, "[7]": {"biological_target": "T1, Serine/threonine-protein kinase Nek1 (Homo sapiens) (UniProt Q96PY6)", "T1 sequence (whole entry)": "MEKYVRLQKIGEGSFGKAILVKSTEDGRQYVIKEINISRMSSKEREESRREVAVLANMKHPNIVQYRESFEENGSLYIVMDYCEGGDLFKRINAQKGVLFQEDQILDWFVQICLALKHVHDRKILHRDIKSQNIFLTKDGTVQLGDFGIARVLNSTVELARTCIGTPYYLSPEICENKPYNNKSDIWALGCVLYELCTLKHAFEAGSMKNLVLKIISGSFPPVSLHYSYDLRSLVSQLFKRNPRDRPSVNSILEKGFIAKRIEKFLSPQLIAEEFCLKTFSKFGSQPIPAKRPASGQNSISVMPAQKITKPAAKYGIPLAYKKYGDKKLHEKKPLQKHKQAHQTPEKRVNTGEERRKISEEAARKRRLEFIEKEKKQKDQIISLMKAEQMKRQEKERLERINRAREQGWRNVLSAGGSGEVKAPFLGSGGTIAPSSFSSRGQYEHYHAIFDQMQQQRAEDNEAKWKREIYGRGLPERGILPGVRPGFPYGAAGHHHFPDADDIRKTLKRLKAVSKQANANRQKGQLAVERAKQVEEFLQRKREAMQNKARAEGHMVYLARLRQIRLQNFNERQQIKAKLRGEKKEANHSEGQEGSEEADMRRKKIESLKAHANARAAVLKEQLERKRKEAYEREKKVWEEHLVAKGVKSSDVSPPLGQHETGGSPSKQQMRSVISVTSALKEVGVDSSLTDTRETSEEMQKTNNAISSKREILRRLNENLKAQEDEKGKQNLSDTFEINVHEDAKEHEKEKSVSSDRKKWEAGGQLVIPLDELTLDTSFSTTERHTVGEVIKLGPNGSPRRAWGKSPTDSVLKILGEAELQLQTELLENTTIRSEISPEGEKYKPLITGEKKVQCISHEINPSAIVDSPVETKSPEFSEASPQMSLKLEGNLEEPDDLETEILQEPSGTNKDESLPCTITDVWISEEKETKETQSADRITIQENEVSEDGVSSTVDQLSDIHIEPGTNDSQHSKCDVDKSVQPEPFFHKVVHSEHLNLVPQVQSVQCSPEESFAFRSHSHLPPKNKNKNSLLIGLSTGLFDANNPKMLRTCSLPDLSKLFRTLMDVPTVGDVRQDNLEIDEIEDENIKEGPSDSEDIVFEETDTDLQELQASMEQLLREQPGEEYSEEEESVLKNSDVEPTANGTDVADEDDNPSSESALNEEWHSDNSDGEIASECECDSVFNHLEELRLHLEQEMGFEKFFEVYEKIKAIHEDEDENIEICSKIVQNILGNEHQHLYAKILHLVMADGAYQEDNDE", "experiment": "Inhibition of human recombinant NEK1 (1 to 505 residues) assessed as residual activity at 1 uM using RLGRDKYKTLRQIRQ as substrate incubated for 40 mins in presence of [gamma-33P]-ATP by radiometric scintillation counting assay relative to control", "method_in_brief": "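Eurofins KinaseProfiler radiometric panel, compound at 1 μM, ATP at 10 μM or within 15 μM of apparent Km. For Nek1 (1−505): 8 mM MOPS pH 7.0, 0.2 mM EDTA, 250 μM peptide, 10 mM Mg acetate, [γ-33P]-ATP, 40 min at room temperature. Stopped with 0.5% phosphoric acid, filtermat spotting, scintillation counting. Mean of two independent experiments.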"}, "[8]": {"biological_target": "Protein kinase C eta type (Homo sapiens) (UniProt P24723)", "sequence (P24723 whole entry)": "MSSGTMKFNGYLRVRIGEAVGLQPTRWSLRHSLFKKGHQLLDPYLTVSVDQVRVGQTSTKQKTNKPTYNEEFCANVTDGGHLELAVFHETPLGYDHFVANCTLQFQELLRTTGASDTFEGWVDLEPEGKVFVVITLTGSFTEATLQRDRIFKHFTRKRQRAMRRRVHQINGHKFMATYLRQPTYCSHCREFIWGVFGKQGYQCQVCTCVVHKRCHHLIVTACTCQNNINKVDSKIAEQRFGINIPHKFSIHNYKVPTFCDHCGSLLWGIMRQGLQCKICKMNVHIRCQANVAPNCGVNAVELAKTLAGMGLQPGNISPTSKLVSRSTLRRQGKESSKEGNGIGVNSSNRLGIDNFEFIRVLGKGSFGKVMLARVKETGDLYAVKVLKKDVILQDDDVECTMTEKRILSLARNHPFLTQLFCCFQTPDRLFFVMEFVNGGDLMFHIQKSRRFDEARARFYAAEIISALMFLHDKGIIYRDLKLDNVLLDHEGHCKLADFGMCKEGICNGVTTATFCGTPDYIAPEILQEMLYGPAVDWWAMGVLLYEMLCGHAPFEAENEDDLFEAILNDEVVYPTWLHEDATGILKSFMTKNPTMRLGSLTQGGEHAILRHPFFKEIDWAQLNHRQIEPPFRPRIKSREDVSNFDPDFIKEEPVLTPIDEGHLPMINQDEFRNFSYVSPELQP", "experiment": "Inhibition of recombinant human full length PKCeta (2 to end residues) assessed as residual activity at 1 uM using ERMRPRKRQGSVRRRV as substrate incubated for 40 mins in presence of [gamma-33P]-ATP by scintillation counting method relative to control", "method_in_brief": "as §1"}, "[9]": {"biological_target": "Casein kinase I isoform gamma-1 (Homo sapiens) (UniProt Q9HCP0)", "sequence (Q9HCP0 whole entry, looked up, the tested form may be a part, canonical isoform)": "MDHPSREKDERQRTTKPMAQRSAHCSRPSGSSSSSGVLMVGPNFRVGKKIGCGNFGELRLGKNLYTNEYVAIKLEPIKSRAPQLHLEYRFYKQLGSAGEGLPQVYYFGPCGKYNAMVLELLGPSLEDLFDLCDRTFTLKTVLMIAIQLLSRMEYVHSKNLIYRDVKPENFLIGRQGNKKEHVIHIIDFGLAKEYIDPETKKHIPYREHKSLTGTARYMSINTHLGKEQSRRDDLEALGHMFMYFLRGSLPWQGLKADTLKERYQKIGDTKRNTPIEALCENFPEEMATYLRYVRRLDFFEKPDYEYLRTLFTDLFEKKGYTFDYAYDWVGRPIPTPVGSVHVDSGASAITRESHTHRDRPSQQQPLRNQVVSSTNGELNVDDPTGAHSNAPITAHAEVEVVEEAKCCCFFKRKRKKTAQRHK", "experiment": "Inhibition of recombinant human CK1gamma1 (25 to 355 residues) assessed as residual activity at 1 uM using KRRRALS(p)VASLPGL as substrate measured after 40 mins in presence of [gamma33P]ATP by radiometric scintillation counting method relative to control", "method_in_brief": "as §1"}, "[10]": {"experiment": "Toxicity in wild-type Zebrafish embryos assessed as effect on body curvature at 0.05 to 30 uM measured upto 120 hrs", "parameters": "species or system Danio rerio", "settings": "in vivo, dose 0.05-30 µM", "method_in_brief": "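Wild-type embryos, 15 per group with intact chorions, dosed at 6 hpf with 0.05–30 μM final concentrations in E3, diluted from a DMSO stock. Survival checked every 24 h by heartbeat over 120 h, and phenotypes assessed visually. At least triplicate, 5 replicates at 30 μM.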"}},
  "data": [
    {"molecule": "O=S(=O)(N[C@@H](CO)Cc1c[nH]c2ccccc12)c1ccc(-c2ccnc3[nH]ccc23)cc1", "values": [
      {"measurement": "Activity", "setting": "[1]", "result": "> 75", "unit": "%"},
      {"measurement": "Activity", "setting": "Homo sapiens", "result": "> 75", "unit": "%"},
      {"measurement": "Activity", "setting": "[2]", "result": "> 75", "unit": "%"},
      {"measurement": "Activity", "setting": "[3]", "result": "> 75", "unit": "%"},
      {"measurement": "Activity", "setting": "[4]", "result": "> 75", "unit": "%"},
      {"measurement": "Activity", "setting": "[5]", "result": "> 75", "unit": "%"},
      {"measurement": "Activity", "setting": "[6]", "result": "> 75", "unit": "%"},
      {"measurement": "Activity", "setting": "[7]", "result": 4, "unit": "%"},
      {"measurement": "Activity", "setting": "[8]", "result": "> 75", "unit": "%"},
      {"measurement": "Activity", "setting": "[9]", "result": "> 75", "unit": "%"},
      {"measurement": "Activity", "setting": "[10]", "result": "Non-Toxic"}
    ]}
  ]
}
